{"source": "ChEMBL document CHEMBL5712896", "about": "“Targeting EHMT2 reverses EGFR-TKI resistance in NSCLC by epigenetically regulating the PTEN/AKT signaling pathway” (2018)", "key": {"PC-9/ER [1]": {"system": "PC-9/ER", "assay": "Antitumor activity against human PC-9/ER cells xenografted in SCID mouse assessed as inhibition of tumor growth at 12.5 mg/kg, ip daily for 3 weeks", "type": "functional, organism-based", "in_short": "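Male SCID mice, 7–8 weeks old, injected s.c. in the right flank with 5 × 10^6 PC9/ER cells in PBS. At an average tumor volume of 50 mm3, randomized into groups of n = 6: saline, UNC0642 2.5 mg/kg bid i.p., Erlotinib 12.5 mg/kg/day i.p., or both. Tumor volume tracked and body weight recorded; tumors weighed after sacrifice at 3 weeks.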"}, "PC-9/ER [2]": {"system": "PC-9/ER", "assay": "Induction of apoptosis in human PC-9/ER cells assessed as late apoptotic cells at 1 uM for 48 hrs by annexin V/PI staining based flow cytometric analysis relative to control", "type": "functional", "in_short": "(§1)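 PC9/ER cells given a PTEN expression vector or mock vector, then Erlotinib 1 μM for 48 h. Cells stained with Annexin V–FITC/PI (5 min, room temperature, dark) and analyzed by flow cytometry.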"}, "PC-9/ER [3]": {"system": "PC-9/ER", "assay": "Induction of apoptosis in human PC-9/ER cells assessed as late apoptotic cells at 1 uM for 48 hrs by annexin V/PI staining based flow cytometric analysis in presence of PTEN vector relative to control", "type": "functional", "in_short": "as §1"}, "PC-9 [4]": {"system": "PC-9", "assay": "Induction of apoptosis in human PC-9 cells assessed as necrotic cells at 0.1 uM for 48 hrs by annexin V/PI staining based flow cytometric analysis in presence of PTEN-siRNA relative to control", "type": "functional", "in_short": "(§2)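 PC9 cells given PTEN siRNA or scramble siRNA, then Erlotinib 0.1 μM for 48 h. Apoptosis by Annexin V–FITC/PI staining for 5 min at room temperature in the dark, read by flow cytometry.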"}, "PC-9 [5]": {"system": "PC-9", "assay": "Induction of apoptosis in human PC-9 cells assessed as necrotic cells at 0.1 uM for 48 hrs by annexin V/PI staining based flow cytometric analysis relative to control", "type": "functional", "in_short": "as §2"}, "PC-9/ER [6]": {"system": "PC-9/ER", "assay": "Induction of apoptosis in human PC-9/ER cells assessed as late apoptotic cells at 1 uM for 48 hrs by annexin V/PI staining based flow cytometric analysis in presence of […] siRNA (reference value: 4.2%)", "type": "functional"}, "PC-9/ER [7]": {"system": "PC-9/ER", "assay": "Induction of apoptosis in human PC-9/ER cells assessed as late apoptotic cells at 1 uM for 48 hrs by annexin V/PI staining based flow cytometric analysis in presence of scramble non-target siRNA (reference value: 4.2%)", "type": "functional"}, "PC-9/ER [8]": {"system": "PC-9/ER", "assay": "Induction of apoptosis in human PC-9/ER cells assessed as early apoptotic cells at 1 uM for 48 hrs by annexin V/PI staining based flow cytometric analysis in presence of PTEN vector relative to control", "type": "functional", "in_short": "as §1"}, "PC-9/ER [9]": {"system": "PC-9/ER", "assay": "Induction of apoptosis in human PC-9/ER cells assessed as necrotic cells at 1 uM for 48 hrs by annexin V/PI staining based flow cytometric analysis (reference value: 2.1%)", "type": "functional"}, "PC-9/ER [10]": {"system": "PC-9/ER", "assay": "Induction of apoptosis in human PC-9/ER cells assessed as viable cells at 1 uM for 48 hrs by annexin V/PI staining based flow cytometric analysis in presence of […] siRNA (reference value: 92.2%)", "type": "functional", "details": "read-out: Activity"}, "PC-9/ER [11]": {"system": "PC-9/ER", "assay": "Induction of apoptosis in human PC-9/ER cells assessed as early apoptotic cells at 1 uM for 48 hrs by annexin V/PI staining based flow cytometric analysis in presence of scramble non-target siRNA (reference value: 1.3%)", "type": "functional"}, "PC-9/ER [12]": {"system": "PC-9/ER", "assay": "Induction of apoptosis in human PC-9/ER cells assessed as viable cells at 1 uM for 48 hrs by annexin V/PI staining based flow cytometric analysis in presence of PTEN vector relative to control", "type": "functional", "details": "read-out: Activity", "in_short": "as §1"}, "PC-9/ER [13]": {"system": "PC-9/ER", "assay": "Induction of apoptosis in human PC-9/ER cells assessed as necrotic cells at 1 uM for 48 hrs by annexin V/PI staining based flow cytometric analysis relative to control", "type": "functional", "in_short": "as §1"}, "PC-9 [14]": {"system": "PC-9", "assay": "Induction of apoptosis in human PC-9 cells assessed as early apoptotic cells at 0.1 uM for 48 hrs by annexin V/PI staining based flow cytometric analysis in presence of PTEN-siRNA relative to control", "type": "functional", "in_short": "as §2"}, "PC-9 [15]": {"system": "PC-9", "assay": "Induction of apoptosis in human PC-9 cells assessed as late apoptotic cells at 0.1 uM for 48 hrs by annexin V/PI staining based flow cytometric analysis relative to control", "type": "functional", "in_short": "as §2"}, "PC-9/ER [16]": {"system": "PC-9/ER", "assay": "Induction of apoptosis in human PC-9/ER cells assessed as necrotic cells at 1 uM for 48 hrs by annexin V/PI staining based flow cytometric analysis in presence of […] siRNA (reference value: 2.3%)", "type": "functional"}, "PC-9 [17]": {"system": "PC-9", "assay": "Induction of apoptosis in human PC-9 cells assessed as viable cells at 0.1 uM for 48 hrs by annexin V/PI staining based flow cytometric analysis relative to control", "type": "functional", "details": "read-out: Activity", "in_short": "as §2"}, "PC-9/ER [18]": {"system": "PC-9/ER", "assay": "Induction of apoptosis in human PC-9/ER cells assessed as viable cells at 1 uM for 48 hrs by annexin V/PI staining based flow cytometric analysis relative to control", "type": "functional", "details": "read-out: Activity", "in_short": "as §1"}, "PC-9/ER [19]": {"system": "PC-9/ER", "assay": "Induction of apoptosis in human PC-9/ER cells assessed as late apoptotic cells at 1 uM for 48 hrs by annexin V/PI staining based flow cytometric analysis (reference value: 5.7%)", "type": "functional"}, "PC-9 [20]": {"system": "PC-9", "assay": "Induction of apoptosis in human PC-9 cells assessed as early apoptotic cells at 0.1 uM for 48 hrs by annexin V/PI staining based flow cytometric analysis relative to control", "type": "functional", "in_short": "as §2"}, "PC-9 [21]": {"system": "PC-9", "assay": "Induction of apoptosis in human PC-9 cells assessed as late apoptotic cells at 0.1 uM for 48 hrs by annexin V/PI staining based flow cytometric analysis in presence of PTEN-siRNA relative to control", "type": "functional", "in_short": "as §2"}, "PC-9/ER [22]": {"system": "PC-9/ER", "assay": "Induction of apoptosis in human PC-9/ER cells assessed as viable cells at 1 uM for 48 hrs by annexin V/PI staining based flow cytometric analysis in presence of scramble non-target siRNA (reference value: 92.2%)", "type": "functional", "details": "read-out: Activity"}, "PC-9/ER [23]": {"system": "PC-9/ER", "assay": "Induction of apoptosis in human PC-9/ER cells assessed as viable cells at 1 uM for 48 hrs by annexin V/PI staining based flow cytometric analysis (reference value: 91.4%)", "type": "functional", "details": "read-out: Activity"}, "PC-9/ER [24]": {"system": "PC-9/ER", "assay": "Antiproliferative activity against human PC-9/ER cells assessed as reduction in cell survival rate pretreated with UNC0638 followed by compound addition upto 1 uM incubated for 48 hrs by MTT assay", "type": "functional, cell-based", "in_short": "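PC9/ER cells pretreated with UNC0638 (100 nM), DMSO as control, then given Erlotinib at a range of concentrations for 48 h. Viability by MTT: 4 h at 37 °C, formazan dissolved in DMSO, absorbance at 570 nm.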"}, "PC-9/ER [25]": {"system": "PC-9/ER", "assay": "Induction of apoptosis in human PC-9/ER cells assessed as necrotic cells at 1 uM for 48 hrs by annexin V/PI staining based flow cytometric analysis in presence of PTEN vector relative to control", "type": "functional", "in_short": "as §1"}, "PC-9/ER [26]": {"system": "PC-9/ER", "assay": "Induction of apoptosis in human PC-9/ER cells assessed as necrotic cells at 1 uM for 48 hrs by annexin V/PI staining based flow cytometric analysis in presence of scramble non-target siRNA (reference value: 2.3%)", "type": "functional"}, "PC-9/ER [27]": {"system": "PC-9/ER", "assay": "Induction of apoptosis in human PC-9/ER cells assessed as early apoptotic cells at 1 uM for 48 hrs by annexin V/PI staining based flow cytometric analysis relative to control", "type": "functional", "in_short": "as §1"}, "PC-9 [28]": {"system": "PC-9", "assay": "Induction of apoptosis in human PC-9 cells assessed as viable cells at 0.1 uM for 48 hrs by annexin V/PI staining based flow cytometric analysis in presence of PTEN-siRNA relative to control", "type": "functional", "details": "read-out: Activity", "in_short": "as §2"}, "PC-9/ER [29]": {"system": "PC-9/ER", "assay": "Induction of apoptosis in human PC-9/ER cells assessed as early apoptotic cells at 1 uM for 48 hrs by annexin V/PI staining based flow cytometric analysis in presence of […] siRNA (reference value: 1.3%)", "type": "functional"}, "PC-9/ER [30]": {"system": "PC-9/ER", "assay": "Induction of apoptosis in human PC-9/ER cells assessed as early apoptotic cells at 1 uM for 48 hrs by annexin V/PI staining based flow cytometric analysis (reference value: 0.9%)", "type": "functional"}}, "note": "The source made the active and inactive calls. No cut-off for these calls is given here.", "data": [{"smiles": "C#Cc1cccc(Nc2ncnc3cc(OCCOC)c(OCCOC)cc23)c1", "note": "[ERLOTINIB]", "values": [{"measurement": "Activity", "setting": "PC-9/ER [1]", "result": "inactive"}, {"measurement": "Activity", "setting": "PC-9/ER [2]", "result": 6.4, "unit": "%"}, {"measurement": "Activity", "setting": "PC-9/ER [3]", "result": 5.7, "unit": "%"}, {"measurement": "Activity", "setting": "PC-9 [4]", "result": 1.6, "unit": "%"}, {"measurement": "Activity", "setting": "PC-9 [5]", "result": 5.1, "unit": "%"}, {"measurement": "Activity", "setting": "PC-9/ER [6]", "result": 17.5, "unit": "%"}, {"measurement": "Activity", "setting": "PC-9/ER [7]", "result": 9.8, "unit": "%"}, {"measurement": "Activity", "setting": "PC-9/ER [8]", "result": 22.7, "unit": "%"}, {"measurement": "Activity", "setting": "PC-9/ER [9]", "result": 4.9, "unit": "%"}, {"measurement": "viability at 1 µM", "setting": "PC-9/ER [10]", "result": 77.4, "unit": "%"}, {"measurement": "Activity", "setting": "PC-9/ER [11]", "result": 1.3, "unit": "%"}, {"measurement": "viability at 1 µM", "setting": "PC-9/ER [12]", "result": 70.1, "unit": "%"}, {"measurement": "Activity", "setting": "PC-9/ER [13]", "result": 1.6, "unit": "%"}, {"measurement": "Activity", "setting": "PC-9 [14]", "result": 15.3, "unit": "%"}, {"measurement": "Activity", "setting": "PC-9 [15]", "result": 18.8, "unit": "%"}, {"measurement": "Activity", "setting": "PC-9/ER [16]", "result": 4.5, "unit": "%"}, {"measurement": "viability at 0.1 µM", "setting": "PC-9 [17]", "result": 58.2, "unit": "%"}, {"measurement": "viability at 1 µM", "setting": "PC-9/ER [18]", "result": 87.1, "unit": "%"}, {"measurement": "Activity", "setting": "PC-9/ER [19]", "result": 14.5, "unit": "%"}, {"measurement": "Activity", "setting": "PC-9 [20]", "result": 17.9, "unit": "%"}, {"measurement": "Activity", "setting": "PC-9 [21]", "result": 6.6, "unit": "%"}, {"measurement": "viability at 1 µM", "setting": "PC-9/ER [22]", "result": 82.7, "unit": "%"}, {"measurement": "viability at 1 µM", "setting": "PC-9/ER [23]", "result": 77.8, "unit": "%"}, {"measurement": "Activity", "setting": "PC-9/ER [24]", "result": "Active"}, {"measurement": "Activity", "setting": "PC-9/ER [25]", "result": 1.5, "unit": "%"}, {"measurement": "Activity", "setting": "PC-9/ER [26]", "result": 6.2, "unit": "%"}, {"measurement": "Activity", "setting": "PC-9/ER [27]", "result": 4.9, "unit": "%"}, {"measurement": "viability at 0.1 µM", "setting": "PC-9 [28]", "result": 76.5, "unit": "%"}, {"measurement": "Activity", "setting": "PC-9/ER [29]", "result": 0.6, "unit": "%"}, {"measurement": "Activity", "setting": "PC-9/ER [30]", "result": 2.8, "unit": "%"}]}]}
